Measurements: ChEMBL document CHEMBL5303300, “EUbOPEN Chemogenomics Library - Multiplex” (2023)
Several values for one entry are separate records, joined by “and”; a condition that tells them apart may be missing. Identical values can stand only once.

Tested on: Fibroblast
Experiment: Multiplex assay against human fibroblast
Assay type: toxicity, cell-based
Conditions: number of replicates 2
Procedure, shortened: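 Live cells carried four stains from seeding: Hoechst33342, BioTracker Green Microtubule Cytoskeleton Dye, MitoTracker Red and Annexin V Alexa Fluor 680. They were imaged on a CQ1 microscope at 37°C and 5% CO2 after compound addition. Using CellPathfinder machine-learning gating, cells were split into Hoechst high-intensity objects or normal cells, normal cells into healthy, pyknosed or fragmented nuclei, and pyknosed cells into mitotic or apoptotic; tubulin, mitochondrial-mass and membrane-permeability phenotypes are per cents of healthy-nucleus cells.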

[1] = 12 h, 1 µM, compound concentration 1 uM
[2] = 12 h, 10 µM, compound concentration 10 uM
[3] = 24 h, 1 µM, compound concentration 1 uM
[4] = 24 h, 10 µM, compound concentration 10 uM
[5] = 48 h, 1 µM, compound concentration 1 uM
[6] = 48 h, 10 µM, compound concentration 10 uM

Compound	Population Healthy Nuclei (%) [1]	Population Hoechst High Intensity Objects (%) [1]	Population Mitotic Cells (%) [1]	Population Pyknosed Nuclei (%) [1]	Total Cell Count [1]	Population Healthy Nuclei (%) [2]	Population Hoechst High Intensity Objects (%) [2]	Population Mitotic Cells (%) [2]	Population Pyknosed Nuclei (%) [2]	Total Cell Count [2]	Population Healthy Nuclei (%) [3]	Population Hoechst High Intensity Objects (%) [3]	Total Cell Count [3]	Population Healthy Nuclei (%) [4]	Population Hoechst High Intensity Objects (%) [4]	Population Mitotic Cells (%) [4]	Population Pyknosed Nuclei (%) [4]	Total Cell Count [4]	Population Healthy Nuclei (%) [5]	Population Hoechst High Intensity Objects (%) [5]	other results
CS(=O)(=O)c1ccc(C(=O)Nc2cccc(COc3ccc(Br)cc3CN3CC[C@H](O)C3)c2)cc1.O=CO	48% and 65%	0%	52%	37% and 30%	166 and 138	55% and 64%	0%	51%	30%	180 and 311	54% and 50%	0%	142 and 175	57% and 60%	0%	29% and 31%	10%	214 and 336	55% and 59%	0% and 1%	Population Fragmented Nuclei (%) [1]: 13% and 4%; Population Normal (%) [1]: 100%; Population Fragmented Nuclei (%) [2]: 15% and 22%; Population Normal (%) [2]: 100%; Population Fragmented Nuclei (%) [3]: 9% and 14%; Population Normal (%) [3]: 100% and 99%; Population Fragmented Nuclei (%) [4]: 18% and 28%; Population Normal (%) [4]: 99%; Population Fragmented Nuclei (%) [5]: 14% and 21%; Population Mitotic Cells (%) [5]: 36% and 22%; Population Normal (%) [5]: 100% and 98%; Population Pyknosed Nuclei (%) [5]: 29% and 19%; Total Cell Count [5]: 147 and 164; Population Fragmented Nuclei (%) [6]: 28% and 31%; Population Healthy Nuclei (%) [6]: 62% and 61%; Population Hoechst High Intensity Objects (%) [6]: 0%; Population Mitotic Cells (%) [6]: 4% and 13%; Population Normal (%) [6]: 100% and 99%; Population Pyknosed Nuclei (%) [6]: 9%; Total Cell Count [6]: 253 and 402
CS(=O)(=O)c1ccc(C(=O)Nc2cccc(COc3ccc(Br)cc3CN3CCC[C@H](O)C3)c2)c(Cl)c1.O=CO	71% and 60%	0%	55% and 58%	17% and 22%	200 and 202	52% and 60%	0%	49% and 62%	18%	221 and 338	72% and 64%	0%	214 and 180	50% and 65%	0%	35% and 26%	21% and 12%	261 and 390	73% and 72%	0%	Population Mitotic Cells (%) [3]: 38% and 53%; Population Pyknosed Nuclei (%) [3]: 21%; Population Mitotic Cells (%) [5]: 20% and 29%; Population Pyknosed Nuclei (%) [5]: 12%; Total Cell Count [5]: 198 and 185; Population Healthy Nuclei (%) [6]: 54% and 63%; Population Hoechst High Intensity Objects (%) [6]: 0%; Population Mitotic Cells (%) [6]: 10% and 9%; Population Pyknosed Nuclei (%) [6]: 7%; Total Cell Count [6]: 285 and 416
